Compounds with a hit are over-represented: about 3.8% of the library has one in this group of screens.
MC4R antagonist = MC4R antagonists of cAMP signaling, primary screen, cell-based, TR-FRET, antagonist arm of biased-ligand search; Melanocortin receptor 4 (Homo sapiens), P32245; MC4R-expressing cells, MTII-stimulated cAMP, LANCE TR-FRET; inhibition, % at 6.5 µM; 360,000 compounds, 0.48% hits;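 active = inhibition above its plate's cutoff, the mean of tested wells on that plate plus 3 SD, cut at about 29% in these data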
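Assay system: U2OS cells stably expressing human melanocortin 4 receptor (MC4R) / Dosing: 6.5 µM / Timing: compound 30 min, challenge 1 h, detection 1 h / Measured by: Eu-cAMP/anti-cAMP TR-FRET, emission 671 nm / Replicates: singlicate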
CSC inhib = cancer stem cell viability inhibitors, primary screen, luminescence | cancer stem cell-like cells viability | inhibition, % at 7.5 µM | 300,000 compounds, 1.1% hits; in the data active = inhibition above about 75%; inconclusive = no clear call, values can overlap the other calls; tested in HMLE shEcad cells
TMEM16A act = TMEM16A chloride channel activators or potentiators, primary screen, cell-based, HTS. Anoctamin-1 (Mus musculus), Q8BHY3. HEK293 TMEM16A/YFP-H148Q/I152L, iodide quench fluorescence; hits give low values. B-score at 10 µM. 340,000 compounds, 0.3% hits;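 active = fluorescence-ratio B-score plate-corrected deviation score at least 3 library SD below zero, with starting fluorescence score within 5 deviations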;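 note: channel opened by trigger with iodide after compound preincubation; score built on the fluorescence ratio of max minus min over baseline; more negative score means more quench and so TMEM16A activation or potentiation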
Beta apoptosis = inhibitors of cytokine-induced beta cell apoptosis, primary screen, luminescence; INS-1E cytokine-induced death, ATP luminescence, 48 h; percent of positive-control rescue, neutral wells zero; protection from apoptosis, % (concentration not given with the values); 300,000 compounds, 0.8% hits;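 active = Every replicate reaches about 75%, or at least half do and their mean reaches it too, limit read from the data; inconclusive = At least half of replicates reach the limit but their mean does not; inactive = Under half of replicates reach the limit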;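 note: higher means more ATP so stronger rescue from cytokine killing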
MC4R barr agon = MC4R agonists recruiting beta-arrestin, primary screen, cell-based, luminescence, agonist arm of biased-ligand search; AID 540308, 2011; 360,000 compounds, 0.98% hits; Melanocortin receptor 4 (Homo sapiens), P32245; U2OS MC4R beta-arrestin complementation; percent of melanotan II response, DMSO zero; activation, % at 8.9 µM;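 active = activation above a per-plate cutoff, the mean activation of sample wells on that plate plus 3 SD, cut at about 8% in these data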
TMEM16A inh = TMEM16A chloride channel inhibitors, primary screen, cell-based, HTS; Anoctamin-1 (Mus musculus), Q8BHY3; HEK293 TMEM16A/YFP iodide influx fluorescence, ionomycin; normalized B-score (activity score, 25-100; higher = stronger inhibition) at 10 µM; 310,000 compounds, 1.2% hits;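 active = ratio plate-corrected score three or more library SD toward inhibition, starting fluorescence score within five deviations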;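 note: score derived from kinetic fluorescence span divided by baseline fluorescence per well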
A number is an active result; - = inactive; ? = inconclusive; . = not tested or not shown.

SMILES	MC4R antagonist	CSC inhib	TMEM16A act	Beta apoptosis	MC4R barr agon	TMEM16A inh
CC(=O)Nc1ccc(C(=O)CN2C(=O)NC3(CCOc4ccccc43)C2=O)c(F)c1 (stereo unspecified)	-	.	-	-	-	.
O=C1N=c2ccccc2=C1c1c(O)n(-c2cccc(F)c2)[nH]c1=O	-	83	-	-	-	-
Cc1cc(SCC(=O)N/N=C/c2ccc(O)c(O)c2)nc2ccccc12	-	-	-	-	-	-
Cc1ccc(S(=O)(=O)NC(C)(C)CN2CCC(Cc3ccccc3)CC2)cc1	-	.	-	.	8.4	-
COc1cc(C(=O)NCC(c2ccco2)N2CCOCC2)cc(OC)c1OC (stereo unspecified)	-	-	-	.	-	-
CCCCn1c(NC(=O)c2ccc(F)cc2)c(C#N)c2nc3ccccc3nc21	.	-	.	-	.	100
COc1ccc(/C=N\NC(=O)CNC(=O)C2COc3ccccc3O2)cc1[N+](=O)[O-] (stereo unspecified)	-	-	-	-	-	-
C/C(CC(=O)NCc1ccco1)=N\NC(=O)c1ccc([N+](=O)[O-])cc1Cl	-	.	-	-	-	-
COc1ccc(S(=O)(=O)N2CCN(C(=O)c3cc(C)nc4ccccc34)CC2)cc1OC	-	-	-	-	-	.
COc1ccc2nc(NC(=O)CSc3nnc4n3C(C)(C)Cc3ccccc3-4)sc2c1	-	-	-8	-	-	-
CC1CC(C)(C)OC(c2ccc(C(C)C)cc2)O1 (stereo unspecified)	-	.	-	.	-	.
Cc1ccc(SCC(=O)N2c3ccccc3Sc3ccccc32)cc1	-	-	-	-	-	100
Cc1ccc(C)c(OCC(=O)N/N=C/c2ccc(N3CCOCC3)cc2)c1	-	.	.	.	-	.
CCN(CC)c1ccc(NC(=O)c2ccc(S(=O)(=O)N3CCOCC3)cc2)cc1	-	-	-	-	-	.
O=C(NCc1nc(-c2ccc(C(F)(F)F)cc2)no1)Nc1ccc(F)cc1F	-	-	-	-	-	-
CN(C)CCCN(C(=O)c1cc(-c2cccs2)nc2ccccc12)c1nc2ccc(F)cc2s1	-	103	-	-	-	-
Cc1ccccc1CNC(=O)C(C)Sc1ccccc1 (stereo unspecified)	-	.	.	.	-	.
Cc1cc(C(=O)N2CCC2(C)C(=O)O)nn1C(C)(C)C (stereo unspecified)	-	.	.	.	-	.
COc1ccc(-c2cc(-c3cccs3)c(C#N)c(SCC(=O)NCc3ccco3)n2)cc1	-	-	.	-	-	-
Cn1c(C2CCCCC2)nc2cc(N)ccc21	-	-	-	-	-	-
Cc1nn(Cc2ccc(Cl)cc2)c(=O)n1N(C)c1ncc(C(F)(F)F)cc1Cl	-	-	-	-	9.2	-
Cc1snc(S(=O)(=O)/C(C#N)=N/Nc2cccc(C(F)(F)F)c2)c1C#N	-	88.1	-	-	-	-
Cn1ncc2c(Nc3cccc(Cl)c3)nc(Nc3cccc(Cl)c3)nc21	-	115	-	-	-	-
Cc1ccc(C2Nc3ccccc3NC3=C2C(=O)CC(C)(C)C3)c(O)c1 (stereo unspecified)	-	-	-	-	-	-
CC(C)c1ccc(NC(=O)c2cc3c(=O)n(C)c4ccccc4c3n2C)cc1	-	76	-	-	-	-
SMILES	MC4R antagonist	CSC inhib	TMEM16A act	Beta apoptosis	MC4R barr agon	TMEM16A inh
O=C(O)c1ccc(C=C(c2nc3ccccc3s2)c2nc3ccccc3s2)cc1	-	81.8	-	-	-	-
Cc1cc(OCC(=O)N(C)Cc2ccccc2)ccc1Cl	-	-	-	109.5	-	-
CC1CCN(c2nc(-c3cccnc3)nc3scc(-c4ccccc4)c23)CC1	-	95	-	-	-	-
Clc1nssc1=Nc1ccccc1	-	.	-	.	-	.
CCC1CSC(Nc2ccc(C(=O)/C=C/c3cccc(C)c3)cc2)=N1 (stereo unspecified)	-	87	-	-	-	-
COC(=O)c1c(NC(=O)COC(=O)CCNS(=O)(=O)c2ccccc2)sc(C)c1C	-	-	-	.	-	-
O=C(NCO)c1cccnc1	-	.	-	.	-	.
O=C(COc1ccc(Cl)cc1)Nc1ccc2c(c1)nc1n2CCOC1	-	-	-	-	-	-
COc1ccc2sc(N(CCCN(C)C)C(=O)c3ccc(S(=O)(=O)N4CCc5ccccc5C4)cc3)nc2c1	-	91	-	.	32	-
Cc1cc(-c2ccc(C(C)C)c(S(=O)(=O)N3CCOc4ccccc43)c2)on1	-	-	-	-	-	-
C=CC[C@@H](CC(=O)N[C@@H](CO)Cc1ccccc1)C(=O)N[C@H](C)COC(=O)[C@@H](CC=C)Cc1ccc(F)cc1	-	.	-	-	-	.
CN(C)CCNC(=O)/C(=C/c1ccc(-c2ccc(Cl)cc2Cl)o1)NC(=O)c1ccccc1	-	110.0	-	99.4	-	-
CCN(CC)C(=O)c1[nH]cnc1C(=O)NC1CCN(C(=O)OC(C)(C)C)CC1	-	-	-	-	-	.
COc1ccc(CN2C[C@@H](CO)O[C@@H](n3cnc4c(NC5CC5)ncnc43)C2)cc1	-	.	.	.	-	.
O=C(NCc1nc(-c2ccc(C(F)(F)F)cc2)no1)Nc1cc(Cl)cc(Cl)c1	-	134	-	110	-	-
O=C(NCC(c1ccccc1Cl)N1CCCC1)C1CCN(C(=O)Nc2ccccc2)CC1 (stereo unspecified)	-	-	-	-	-	.
N#Cc1ccc(-c2ccc(F)cc2)nc1Oc1ccc(F)cc1	-	-	-	-	9.3	-
O=S(=O)(N/N=C1/CC(c2ccccc2)Oc2ccccc21)c1ccc(Br)cc1 (stereo unspecified)	-	89	-	-	-	25
Cc1cccc(Cn2cc(/C=C/[N+](=O)[O-])c3ccccc32)c1	-	109	-	-	-	-
COc1ccc2nc(NC(=O)Cn3cnc4ccccc4c3=O)sc2c1	-	-	-	-	8.3	-
COCCNC(=S)N/N=C/c1ccc([N+](=O)[O-])cc1	-	-	-	-	-	-
C=CCn1c(COc2cccc3cccnc23)nnc1SCC(=O)O	-	-	-10.2	-	-	-
CCCN1C2CCCC1CC(NC(=O)c1ccccc1OC)C2 (stereo unspecified)	-	-	-	-	-	100
